Published values gathered from unrelated publications.
Each line is one published result; the experiments were not run side by side.
Observed: cell growth or viability

COc1ccc(CNC[C@@](C)(O)[C@@H]2CC[C@@H](C)C[C@H]2OCc2ccccc2)cc1  inhibition (A2780; MTT; 10 µM, 72 h): 42.9%
COc1nc(NCc2cn(-c3ccc(C(=O)Nc4ccc([N+](=O)[O-])cc4)cc3)nn2)nc(OC)n1  IC50 (Caco-2; MTT; 72 h): 724 nM
O=C(c1ccc(Oc2ccc(-c3ccccc3)cc2)c([N+](=O)[O-])c1)C(Cl)Cl  inhibition (NCI-H1650; MTT; 2.5 µM): 97.5%
C[C@@H]1CC[C@@H]([C@](C)(O)CNCc2ccccc2)[C@H](OCc2ccccc2)C1  inhibition (A2780; MTT; 30 µM, 72 h): 94.3%
O=C(c1ccc(Oc2ccc(OCc3ccccc3)cc2)c([N+](=O)[O-])c1)C(Cl)Cl  inhibition (NCI-H1650; MTT; 2.5 µM): 96.9%
C[C@@H]1CC[C@@H]([C@](O)(CNCc2ccc(F)cc2)COCc2ccc(F)cc2)[C@H](OCc2ccc(F)cc2)C1  inhibition (A2780; MTT; 30 µM, 72 h): 95.3%
O=C(c1ccccc1)c1ccc(Oc2ccc(C(=O)C(Cl)Cl)cc2[N+](=O)[O-])cc1  inhibition (NCI-H1650; MTT; 2.5 µM): 96.5%
C=C(F)C(=O)N1CCN(c2nc(OC[C@@H]3CCCN3C)nc3c2CCN(c2cccc4cccc(Cl)c24)C3)C[C@@H]1CC#N  IC50 (UMUC3; ATP luminescence; 3D culture): 8.43 nM
COc1nc(NCc2cn(-c3ccc(C(=O)Nc4ccc(Br)cc4)cc3)nn2)nc(OC)n1  IC50 (Caco-2; MTT; 72 h): 674 nM
COc1ccc(COC[C@@](O)(CNCc2ccc(F)cc2)[C@@H]2CC[C@@H](C)C[C@H]2OCc2ccc(OC)cc2)cc1  inhibition (A2780; MTT; 30 µM, 72 h): 100%
O=C(c1ccc(Oc2ccc3c(c2)OCO3)c([N+](=O)[O-])c1)C(Cl)Cl  inhibition (NCI-H1650; MTT; 2.5 µM): 84.4%
C[C@@H]1CC[C@@H]([C@@](O)(CNCc2ccccc2)COCc2ccc(F)cc2)[C@H](OCc2ccc(F)cc2)C1  inhibition (A2780; MTT; 30 µM, 72 h): 98.5%
O=C1CC[C@@H](COc2ccc(C(=O)C(Cl)Cl)cc2[N+](=O)[O-])N1  inhibition (NCI-H1650; MTT; 2.5 µM): 29.8%
C[C@@H]1CC[C@@H]([C@](O)(CNCc2cccc3ccccc23)COCc2ccccc2)[C@H](OCc2ccccc2)C1  inhibition (A2780; MTT; 10 µM, 72 h): 90.7%
COc1cccc2c1C(=O)c1c(O)c3c(c(O)c1C2=O)C[C@@](O)(C(=O)CO)C[C@@H]3O[C@H]1C[C@H](N)[C@H](O)[C@H](C)O1  viability (Caco-2; MTT; 6.25 µg/mL, 48 h, serum-free): 62.1%
O=C(c1ccc(Oc2ccc(Br)cc2)c([N+](=O)[O-])c1)C(Cl)Cl  inhibition (NCI-H1650; MTT; 2.5 µM): 96.1%
O=C(NO)c1ccc(CNc2nc3cccc(-c4ccc5c(c4)OCO5)n3n2)cc1  GI50 (HT-29; SRB): 510 nM
C[C@@H]1CC[C@@H]([C@](C)(O)Cn2ccnc2)[C@H](OCc2ccccc2)C1  inhibition (A2780; MTT; 30 µM, 72 h): 39.5%
C=CC(=O)NC1CCN(c2ncc3ncnc(Nc4ccc(Oc5ccc6c(c5)ncn6C)c(C)c4)c3n2)CC1  EC50 (LoVo): 11.8 nM
COc1nc(NCc2cn(-c3ccc(C(=O)Nc4ccc(F)cc4)cc3)nn2)nc(OC)n1  IC50 (Caco-2; MTT; 72 h): 1030 nM
O=C(c1ccc(Oc2ccc3cc(Br)ccc3c2Cl)c([N+](=O)[O-])c1)C(Cl)Cl  inhibition (NCI-H1650; MTT; 2.5 µM): 97%
COc1nc(NCc2cn(-c3ccc(NC(=O)c4ccc(C(F)(F)F)cc4)cc3)nn2)nc(OC)n1  IC50 (Caco-2; MTT; 72 h): 566 nM
O=C(O)c1ccccc1Nc1cccc(C(F)(F)F)c1  GI50 (NCI-H28; CCK-8; 72 h): > 40000 nM
C[C@@H]1CC[C@@H]([C@](O)(CNCc2ccccc2)COCc2ccccc2)[C@H](OCc2ccccc2)C1  inhibition (A2780; MTT; 30 µM, 72 h): 91.1%
COc1cccc2c1C(=O)c1c(O)c3c(c(O)c1C2=O)C[C@@](O)(C(=O)CO)C[C@@H]3O[C@H]1C[C@H](N)[C@H](O)[C@H](C)O1  inhibition (NCI-H1650; MTT; 2.5 µM): 95.8%
C=CC(=O)c1cccnc1Nc1cc(C(F)(F)F)ccc1OCc1ccccc1  GI50 (NCI-H28; CCK-8; 72 h): 11200 nM
